Test results reported in PMC7693064 (American Journal of Hematology, 2020).

Legend:
C3 = C3 (Homo sapiens, UniProt P01024); test: Serum C3 levels, PHAROAH; type: in vivo
Procedure, shortened: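 Values were judged against the reference range in use at each time point. For one subject, pegcetacoplan dosing was suspended between days 29 and 56 and resumed at 180 mg/d on day 57. Individual data were plotted over time.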

classical pathway = test: CH50 assay, hemolytic activity of the classical pathway, PHAROAH; type: in vivo, human; conditions: six subjects, first year of treatment, with eculizumab
Procedure, shortened: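 Results were reported in complement activity enzyme units or U/mL, as the laboratory changed units during the study. Each value was judged against the reference range in use at that time point. Individual subject data were plotted over time.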

PNH RBCs = type: in vivo, human
Procedure, shortened: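 Whole-blood flow cytometry. RBCs were gated with FITC anti-human glycophorin A, and CD59 was detected with PE anti-CD59 to classify type II (partial) and type III (complete) deficient cells. C3 deposition was detected with biotinylated anti-human C3d plus streptavidin-APC. Matched mouse IgG isotype controls were included.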

[1] = Pegcetacoplan serum concentrations; type: in vivo, human; conditions: single-dose phase, SC 25 or 50 mg (cohorts 1 and 2)
subjects with PNH [2] = test: Hemolytic markers; type: in vivo, human
alternative pathway = test: AH50 assay, hemolytic activity of the alternative pathway, PHAROAH; type: in vivo, human
subjects with PNH [3] = test: Packed RBC transfusions, PHAROAH; type: in vivo, human
Procedure, shortened: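 Packed RBC transfusions given to each cohort 4 subject were recorded throughout the study. […] Pegcetacoplan was given at 270 mg/d SC, and dosing could be increased with Sponsor approval.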

[4] = subject 12, day 421, after initial attempt to discontinue eculizumab with no increase in pegcetacoplan dosing

C3, sequence (P01024 23-1663): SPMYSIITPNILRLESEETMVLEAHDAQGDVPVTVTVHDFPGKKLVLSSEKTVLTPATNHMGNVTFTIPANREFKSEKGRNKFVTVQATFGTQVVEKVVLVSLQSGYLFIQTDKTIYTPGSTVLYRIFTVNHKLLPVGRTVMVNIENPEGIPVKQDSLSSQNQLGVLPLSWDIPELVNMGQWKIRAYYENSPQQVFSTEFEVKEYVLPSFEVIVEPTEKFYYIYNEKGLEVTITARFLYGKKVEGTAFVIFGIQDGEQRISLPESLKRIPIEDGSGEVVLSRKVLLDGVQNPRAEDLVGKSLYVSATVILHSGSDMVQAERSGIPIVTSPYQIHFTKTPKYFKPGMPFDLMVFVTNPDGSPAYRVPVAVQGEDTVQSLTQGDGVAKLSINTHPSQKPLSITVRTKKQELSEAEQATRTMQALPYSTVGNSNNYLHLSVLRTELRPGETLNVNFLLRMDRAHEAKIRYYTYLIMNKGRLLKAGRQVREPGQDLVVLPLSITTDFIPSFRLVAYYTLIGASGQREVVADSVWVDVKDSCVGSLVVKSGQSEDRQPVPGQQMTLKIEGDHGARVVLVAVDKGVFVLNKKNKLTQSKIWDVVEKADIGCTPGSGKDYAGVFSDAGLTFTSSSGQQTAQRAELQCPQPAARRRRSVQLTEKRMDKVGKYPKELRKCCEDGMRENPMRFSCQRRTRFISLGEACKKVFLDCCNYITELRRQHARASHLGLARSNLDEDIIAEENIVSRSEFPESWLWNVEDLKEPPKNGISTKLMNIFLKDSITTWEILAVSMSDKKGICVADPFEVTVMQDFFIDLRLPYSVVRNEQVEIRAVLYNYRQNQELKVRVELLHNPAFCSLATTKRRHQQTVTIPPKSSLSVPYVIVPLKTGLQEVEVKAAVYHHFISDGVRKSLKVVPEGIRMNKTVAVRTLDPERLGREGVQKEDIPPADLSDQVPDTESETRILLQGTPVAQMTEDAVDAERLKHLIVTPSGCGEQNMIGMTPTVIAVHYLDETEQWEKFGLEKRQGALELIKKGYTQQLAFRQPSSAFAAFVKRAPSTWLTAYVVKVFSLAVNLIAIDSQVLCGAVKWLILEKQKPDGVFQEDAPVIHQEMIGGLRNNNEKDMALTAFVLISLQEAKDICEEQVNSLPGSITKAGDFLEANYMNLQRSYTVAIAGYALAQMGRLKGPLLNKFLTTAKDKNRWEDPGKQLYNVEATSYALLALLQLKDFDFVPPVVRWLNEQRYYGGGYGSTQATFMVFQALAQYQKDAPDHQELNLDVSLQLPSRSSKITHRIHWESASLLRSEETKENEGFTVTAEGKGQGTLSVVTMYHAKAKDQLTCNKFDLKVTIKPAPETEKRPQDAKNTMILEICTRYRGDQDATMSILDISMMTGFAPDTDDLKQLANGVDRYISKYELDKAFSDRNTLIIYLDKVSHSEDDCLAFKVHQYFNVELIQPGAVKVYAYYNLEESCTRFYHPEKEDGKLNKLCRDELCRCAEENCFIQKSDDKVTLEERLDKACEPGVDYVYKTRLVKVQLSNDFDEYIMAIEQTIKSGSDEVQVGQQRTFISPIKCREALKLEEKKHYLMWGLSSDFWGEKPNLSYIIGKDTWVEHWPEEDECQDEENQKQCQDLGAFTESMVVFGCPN

Substance: pegcetacoplan
- Serum C3 levels, change (C3; all subjects in cohort 4): increase
- Serum C3 level (C3; subject 11, day 29): 415 mg/dL
- Serum C3 level (C3; subject 11, day 57, after suspension of pegcetacoplan dosing): 107 mg/dL
- Effect on CH50 (classical pathway): No significant effect
- Deposition of C3 fragments on the surface of type II and III RBCs (PNH RBCs; all subjects in cohort 4): decrease
- Type II and III cells as a proportion of the clonal distribution of total RBCs (PNH RBCs; five subjects, by day 85): > 90%
- Time of peak serum concentration [1]: a week after dosing
- Subjects with hemoglobin levels within reference range 11.1-15.9 g/dL (subjects with PNH [2]; after 2 years of treatment, four remaining subjects): three of the four
- Reticulocyte count, change during the study (subjects with PNH [2]; cohort 4): reductions were observed in all subjects
- Total bilirubin levels, change during the study (subjects with PNH [2]; cohort 4): Decreases in total bilirubin levels were observed in all subjects
- Hemoglobin levels (subjects with PNH [2]; cohort 4, all six subjects): increased in all subjects by day 29
- LDH levels during treatment (subjects with PNH [2]; cohort 4, with some fluctuations): remained stable
- LDH level (subjects with PNH [2]; [4]): 1571 U/L
- Total bilirubin level (subjects with PNH [2]; [4]): 2.3 mg/dL
- AH50 levels (alternative pathway; after eculizumab discontinuation): increased following eculizumab discontinuation
- Subjects with AH50 levels within the 77-159 U/mL reference range (alternative pathway; last evaluation time point, four subjects who completed the study): two of the four
- Transfusion avoidance (subjects with PNH [3]; four subjects who completed the study): achieved in all four subjects
- Packed RBC transfusions received during the study (subjects with PNH [3]; subject 9, seven given before steady state or after pegcetacoplan was suspended): nine
